According to the array DNA melting data of Ke et al. (doi:10.1101/2024.01.08.574731):

What was measured:
[1] = folding enthalpy; higher = less favourable; fluorescence melt of hairpins on a sequencing array, two-state fit; settings: sodium 0.088 M
In short: (§1)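 Folding enthalpy and melting temperature were estimated with bootstrapped two-state fits and combined across four replicates by inverse-variance weighting, with fitted temperatures raised by 9.35 °C to match UV melts. The data were Cy3 fluorescence of library hairpins, with annealed Cy3 and quencher oligos, on a sequenced MiSeq flow cell in 50 mM Na-HEPES pH 8.0, 25 mM NaCl, imaged in 2.5 °C steps up to 60 °C and normalised to pre-quench Cy3 and control constructs.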

[2] = melting temperature; fluorescence melt of hairpins on a sequencing array, two-state fit, raised by 9.35 °C to match UV melts; settings: sodium 0.088 M
In short: as §1

Sequence | folding enthalpy [1] | Tm [2]
GATCCATGGTTGGATC ((((((....)))))) | -42.8 kcal/mol | 51.3 °C
GATACCGAAAGGTGTATC ((((((....)))..))) | -14.8 kcal/mol | 35.9 °C
GTGCTCTCGAAAGAGCAC (((..(((....)))))) | -40.3 kcal/mol | 62.6 °C
GATCAGGCAACTGATC ((((((....)))))) | -37.6 kcal/mol | 60.6 °C
GGCAGAGGAAACTCTGCC (((((((....))))))) | -40.2 kcal/mol | 67.6 °C
GTTCTGGGAAACCAGGAC ((.((((....)))).)) | -31.8 kcal/mol | 49.1 °C
GTTGGGGGAAACCCTAGC (.(.(((....))).).) | -9.75 kcal/mol | 24.6 °C
GTCTTAGGAAACTGAGAC ((((.((....)).)))) | -30.7 kcal/mol | 40.9 °C
TAGGAGAAATCCTA (((((....))))) | -8.63 kcal/mol | 25.9 °C
GCGTTCGAAAGAACCCGC ((((((....)))..))) | -14.2 kcal/mol | 40.8 °C
GTGGCACCGAAAGGTCAC (((..(((....)))))) | -14.9 kcal/mol | 42.6 °C
GTTAACGAAAGTTATAAC ((((((....)))..))) | -13.3 kcal/mol | 26.4 °C
GGTCCAGGAAACCAGACC ((((..(....)..)))) | -23.1 kcal/mol | 34.5 °C
GTGAACTCGAAAGAGCAC (((..(((....)))))) | -13.4 kcal/mol | 35.1 °C
GATCTTAATGAAGATC ((((((....)))))) | -27.5 kcal/mol | 39.5 °C
GTCAACGAAAGTTCGGAC ((((((....)))..))) | -14 kcal/mol | 30.5 °C
GTCGTAGCGAAAGCTGAC (((..(((....)))))) | -19.6 kcal/mol | 46.3 °C
GGTGAGGGAAACCTTACC (((.(((....))).))) | -33.9 kcal/mol | 46.6 °C
GCTAAGCGAAAGCTTCGC ((.((((....)))).)) | -20.9 kcal/mol | 53.8 °C
GTCCTACGAAAGTATGAC (((.(((....))).))) | -32.3 kcal/mol | 41.9 °C
GATCGAACTTCGATC ((((((...)))))) | -31.3 kcal/mol | 51 °C
GATCTTCTATAAGATC ((((((....)))))) | -30.3 kcal/mol | 43.5 °C
GCCGGGCGAAAGCAGGGC (((..((....))..))) | -29 kcal/mol | 62.2 °C

Sequence | folding enthalpy [1] | Tm [2]
GATCAACCGATTGATC ((((((....)))))) | -32.6 kcal/mol | 41.5 °C
GATCTCTTCCGAGATC ((((((....)))))) | -37 kcal/mol | 52.3 °C
GTATACGAAAGTAAATAC ((((((....)))..))) | -14.8 kcal/mol | 27.7 °C
GATCCTTTTGAGGATC ((((((....)))))) | -36.9 kcal/mol | 54.1 °C
GTTGAACGAAAGTTTAAC (((.(((....))).))) | -31.7 kcal/mol | 45.3 °C
GCCAAGCGAAAGCTGAGC ((..(((....)))..)) | -15.3 kcal/mol | 47.7 °C
GATCACTCCCGTGATC ((((((....)))))) | -47.2 kcal/mol | 55.8 °C
GAATAGCGAAAGCTTTTC (((.(((....))).))) | -20.6 kcal/mol | 36.6 °C
CGGGCGGAAACGCAACCG ((((((....)))..))) | -23.9 kcal/mol | 49.7 °C
GTTTGGTCGAAAGACAAC (((..(((....)))))) | -13.2 kcal/mol | 31.4 °C
GGAGGGCCGAAAGGCTCC (((..(((....)))))) | -9.45 kcal/mol | 39.4 °C
GGGTATGGAAACACACCC ((((.((....)).)))) | -29.8 kcal/mol | 42.8 °C
GATCCTAATCAGGATC ((((((....)))))) | -38.6 kcal/mol | 50.5 °C
GTGGTCGAAAGACTCCAC ((((((....)))..))) | -13.7 kcal/mol | 38.9 °C
GATCCGAGCGCGGATC ((((((....)))))) | -42.4 kcal/mol | 58.8 °C
GATCATCAATATGATC ((((((....)))))) | -35 kcal/mol | 45 °C
GCGTGGCGAAAGCCTGGC ((..(((....)))..)) | -17.4 kcal/mol | 52.4 °C
CGGCCGGAAACGGCGCCG ((((((....)))..))) | -8.21 kcal/mol | 39.2 °C
GGCGCACCGAAAGGTGCC (((..(((....)))))) | -6.69 kcal/mol | 47.5 °C
GCCAGCGGAAACACCGGC (((.(.(....).).))) | -10.2 kcal/mol | 27.6 °C
GCACCAGGAAACCGGTGC (((((.(....).))))) | -42.4 kcal/mol | 58.3 °C
GAAGGGACGAAAGTCTTC (((..(((....)))))) | -11.8 kcal/mol | 26.7 °C
GCTGCGCGAAAGCTCGGC ((.(.((....)).).)) | -22.4 kcal/mol | 48.3 °C

Sequence | folding enthalpy [1] | Tm [2]
GCATTCGGAAACGAACGC ((.((((....)))).)) | -37.2 kcal/mol | 46.7 °C
GATCAGCCCCTGATC ((((((...)))))) | -36.2 kcal/mol | 49.2 °C
GCCCACGAAAGTGCAGGC ((((((....)))..))) | -28.1 kcal/mol | 50.1 °C
GAGGTGGGAAACCGCCTC ((((.((....)).)))) | -46.9 kcal/mol | 57.1 °C
GCGACTTCTCGC ((((....)))) | -25.7 kcal/mol | 47.8 °C
GGTTGCGGAAACGCAGCC ((.((((....)))).)) | -39.2 kcal/mol | 63.5 °C
GGTATTACGAAAGTAACC (((..(((....)))))) | -13.4 kcal/mol | 27.5 °C
GCAGGCGAAAGCCCTTGC ((((((....)))..))) | -11.9 kcal/mol | 38.9 °C
GATCGTTGCGACGATC ((((((....)))))) | -41.2 kcal/mol | 60.7 °C
GGGTTTCGAAAGAAGCCC (((.(((....))).))) | -44.4 kcal/mol | 57.1 °C
ATCAGGAAACTGAT (((((....))))) | -16.5 kcal/mol | 40.6 °C
GTGCGCGGAAACGCGTGC (..((((....))))..) | -16.7 kcal/mol | 57 °C
GAAAGACCGAAAGGTTTC (((..(((....)))))) | -11.5 kcal/mol | 28.8 °C
GATCCTGATGAGGATC ((((((....)))))) | -31.9 kcal/mol | 51.1 °C
GACTCCGAAAGGATAGTC ((((((....)))..))) | -22.5 kcal/mol | 41.5 °C
GCGTCCTAACGC ((((....)))) | -26.4 kcal/mol | 54.8 °C
GGGCTTGGAAACAGGTCC ((.(.((....)).).)) | -27.9 kcal/mol | 39.7 °C
GCGGAGAGCCGC ((((....)))) | -17.4 kcal/mol | 54.4 °C
GATCCGGAAGCGGATC ((((((....)))))) | -33.2 kcal/mol | 59.8 °C
GCTCGCGAAAGCGAGAGC ((((((....)))..))) | -9.87 kcal/mol | 66.7 °C
GATCACTTGAGTGATC ((((((....)))))) | -42.4 kcal/mol | 56.1 °C
GGCACTTCGAAAGAAGCC (((..(((....)))))) | -9.16 kcal/mol | 32.2 °C
GCTCGGCGAAAGCCCGGC ((..(((....)))..)) | -7.98 kcal/mol | 56.9 °C

Sequence | folding enthalpy [1] | Tm [2]
GATGTAGGAAACCACATC (((((.(....).))))) | -34.1 kcal/mol | 37.6 °C
GTCTGCGCGAAAGCGGAC (((..(((....)))))) | -13.3 kcal/mol | 45.2 °C
GATCATCTTCATGATC ((((((....)))))) | -37.2 kcal/mol | 47.3 °C
GACGGCCGAAAGGCGTC (((.(((....)))))) | -20.6 kcal/mol | 64.8 °C
GTCTTAGGAAACTAAGGC (.(((((....))))).) | -25.9 kcal/mol | 42.9 °C
GGATCCCGAAAGGGCTCC (((.(((....))).))) | -26.5 kcal/mol | 51.3 °C
GCGTCAGCGAAAGCTCGC (((..(((....)))))) | -10.1 kcal/mol | 47.2 °C
GTGTGGGGAAACCCACGC (.(((((....))))).) | -14.2 kcal/mol | 58.8 °C
GACGTCGGAAACGACATC ((.((((....)))).)) | -12.7 kcal/mol | 37.2 °C
GATCCCATCTGGGATC ((((((....)))))) | -36.2 kcal/mol | 62.6 °C
GCAAGACGAAAGTCCTGC (((.(((....))).))) | -26.4 kcal/mol | 48.7 °C
GGTGTAGAAATACACC ((((((....)))))) | -29.6 kcal/mol | 53.7 °C
GATCGCCGGAGCGATC ((((((....)))))) | -31.6 kcal/mol | 68.9 °C
GCCTCAACGAAAGTTGGC (((..(((....)))))) | -12.4 kcal/mol | 42.9 °C
GGGCAGGGAAACCCACCC (((..((....))..))) | -24.5 kcal/mol | 34.8 °C
GGGTTCACGAAAGTGCCC (((..(((....)))))) | -19.6 kcal/mol | 41.2 °C
GATCCTTTGGAGGATC ((((((....)))))) | -39.5 kcal/mol | 53.3 °C
GAACATGGAAACATGTCC (.(((((....))))).) | -15.4 kcal/mol | 35.8 °C
GGATCCGGAAACGAATCC ((((.((....)).)))) | -29 kcal/mol | 41.8 °C
GGTGGCGAAAGCCCGACC ((((((....)))..))) | -12.8 kcal/mol | 41.5 °C
GCCTGGCGAAAGCCTTGC ((..(((....)))..)) | -13 kcal/mol | 42.1 °C
GTCAAACGAAAGTTGAC (((.(((....)))))) | -26.5 kcal/mol | 49.7 °C
GTTACGGGAAACCGCAAC (((.(((....))).))) | -26 kcal/mol | 41.7 °C
